# This is a sample that favours compounds with a hit; in the whole collection about 1.7% have one here.
# SKN-1 block: inhibitors of C. elegans SKN-1 | AID 624304 | C. elegans VP596 Pgst-4::GFP/RFP ratio, acrylamide-induced, 24 h | 360,000 compounds, 0.49% hits | inhibition, % at 21.8 µM;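 active means interference check ratio from 0.5 to 1.5 plus GFP to RFP signal ratio inhibition reaching or exceeding a fixed threshold, cut at about 30% in these data, passing the limit was not always enough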
# PABP1 MLLE inh: blocks PAM2 peptide binding to the PABP1 MLLE domain; GST-MLLE / FITC-PAM2 fluorescence polarization; inhibition, % at 20 µM; 360,000 compounds, 0.36% hits; in the data active means inhibition above about 35%, passing the limit was not always enough
# PABP FP inh: PABP-poly(A) binding inhibition | P11940 | PABP-poly(A) RNA binding, fluorescence polarization | inhibition, % at 35 µM | 290,000 compounds, 1% hits | AID 2014;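 further: calls also rest on retests at 20 µM and on dose response follow-up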
# eIF4H FP inh: inhibitors of RNA binding by human eIF4H; eIF4H fluorescence polarization binding assay; 290,000 compounds, 0.94% hits; Q15056; inhibition, % at 35 µM;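 further: calls also rest on retests at 20 µM and on dose response follow-up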
# MT1-MMP act inh: MT1-MMP (human) activation inhibition. P50281. HT1080 RFP-PRO-GFP cells, GFP/RFP ratio fluorescence, overnight; percent of plate control window, DMSO zero. GFP/RFP ratio change, % at 20 µM. 360,000 compounds, 0.061% hits;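 active means GFP/RFP ratio change of at least 30% with cell ATP level not reduced by more than half and red fluorescence within 50% of control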
#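 system = RFP-PRO-GFP reporter HT1080 cells | dosing = 20 µM single dose, 1% DMSO | timing = overnight cell settling, then overnight compound exposure, 37 °C, 5% CO2 | read-out basis = GFP/RFP fluorescence ratio | controls = DMSO and RFP-L50D-GFP cell wells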
# Numbers stand for hits; . = inactive; ? = inconclusive; / = no result shown; + = active, no number. Unless noted, how the calls were made is not given here.
SMILES,SKN-1 block,PABP1 MLLE inh,PABP FP inh,eIF4H FP inh,MT1-MMP act inh
CSc1ccccc1C(=O)C1CCCN(Cc2cnn(-c3ccccc3)c2)C1 (stereo not given),.,.,.,.,.
CCn1c(NCc2ccc(N(C)C)cc2)nc2ccccc21,.,.,.,.,.
CC[n+]1c(/C=C/c2ccc(OC)c(OC)c2)ccc2ccccc21,.,.,59,.,.
CCCCN1CCc2[nH]c(=S)[nH]c(=O)c2C1,.,49,.,.,.
Cc1ccc(N(CC(=O)NC2CCCCC2)C(=O)CCCC(=O)Nc2ccccn2)cc1,.,.,69,79,.
O=C(O)c1cc(S(=O)(=O)O)cc(Nc2c3ccccc3nc3ccccc23)c1O,.,.,41,98,.
CNc1ccccc1,.,.,/,/,.
Cc1cccn2c(=O)c3cc(S(=O)(=O)c4ccccc4)c(=N)n(Cc4ccco4)c3nc12,.,.,.,.,.
CN(C(=O)COC(=O)c1ccccc1SCC(=O)N1CCCC1)C1(C#N)CCCCC1,.,.,/,/,.
CS(=O)(=O)C1=NSC2=NC(=O)/C(=C\c3ccc(-c4ccccc4)o3)C(=N)N21,/,/,.,53.8,/
Cc1c(NC(=O)CSCc2ccc(Br)cc2)c(=O)n(-c2ccccc2)n1C,.,.,75,+,.
CCSc1nc(=O)n(-c2ccccc2)c(C)c1C(C)=O,.,.,.,.,.
CC(=C\c1ccccc1)/C=C1/SC(=S)N(CCC(=O)Nc2ccccn2)C1=O,/,/,.,.,/
COc1ccccc1C(=O)Nc1ccccc1N1CCN(C(=O)c2ccc(Cl)cc2)CC1,.,.,.,.,.
O=C(O)C1CSC(c2ccncc2)N1 (stereo not given),.,38,.,.,.
O=C(CCCN1C(=O)/C(=C/c2ccco2)SC1=S)Nc1ccccc1C(=O)O,.,.,84.3,100.2,.
COCCN(C(=O)c1cccc(OC)c1)c1nnc(-c2ccncc2)s1,.,.,.,.,.
CCCC(=O)NC(=S)Nc1cccc(Cl)c1N1CCCC1,.,45,.,.,.
COc1ccc(OC)c(/C=C/C(=O)N2C(=O)c3cccc(N)c3C2=O)c1,.,40,.,.,.
CCCN=C1N/C(=C\c2ccco2)C(=O)N1c1ccccc1,.,.,.,.,.
Cc1ccc2[nH]c3c(=O)n(CC(=O)NCc4ccco4)ncc3c2c1,.,.,.,59,.
COc1ccc(CCNC(=O)c2cc(C3CC3)on2)cc1OC,.,.,.,.,.
CC1=C(C)CC(C(=O)NC2CCCC2)C(C(=O)O)C1 (stereo not given),.,.,.,.,.
O=C(C[C@H]1C[C@H](C(=O)N2CCOCC2)[C@@]2(CCC3CCCC3)c3[nH]c4cc(-c5ccco5)ccc4c3CCN2C1=O)NCc1ccco1,36,.,/,/,.
Clc1ccc(-c2nc(CSc3ccccn3)cs2)cc1,58,.,/,/,.
SMILES,SKN-1 block,PABP1 MLLE inh,PABP FP inh,eIF4H FP inh,MT1-MMP act inh
O=C(NC(=S)Nc1ccc(NC(=O)c2cccs2)cc1)c1ccco1,.,.,.,.,.
C/C(=N\Nc1ncc(Cl)cc1Cl)c1ccccn1,.,.,.,?,.
C(#Cc1ccc2c(c1)COc1c3ccccc3nn1-2)c1ccccc1,37.5,.,/,/,.
CN(C)c1ccc(N=Nc2nc3ccccc3n2C)cc1,62,.,.,.,.
NNC(=O)c1oc2nc(-c3cccs3)cc(-c3ccco3)c2c1N,.,.,22,?,.
CN1CCN(CCC(=O)Nc2ccc(OCc3ccccc3)cc2)CC1,.,.,.,.,.
O=Cc1c(N2CCN(CCO)CC2)nc2ccccn2c1=O,.,47,?,?,.
Cc1nc2ncccn2c1-c1csc(NCc2ccco2)n1,.,.,15,.,.
CCCSc1nc(C)cc(C)c1S(C)(=O)=O,.,.,78,4.7,.
Cc1cc(C(=O)Nc2c(F)cc(F)cc2Br)n(-c2ccccc2)n1,.,.,.,.,.
CCCOC(=O)c1ccc(NC(=O)/C=C/c2cccs2)cc1,47,.,.,.,.
O=C(O)CC(C(=O)O)c1ccc(OCCCCOc2ccc(C(CC(=O)O)C(=O)O)cc2)cc1 (stereo not given),.,.,68,101,.
Oc1[nH]c2ccccc2c1N=Nc1cccc(Cl)c1,.,.,?,?,.
Cc1ccc(OCC(=O)Nc2nnc(S(=O)(=O)N3CCC(C)CC3)s2)cc1,.,.,.,63,.
CCCC1Nc2ccc(C(=O)O)cc2C2C=CCC12 (stereo not given),.,.,.,.,.
O=[N+]([O-])c1ccc(/C=C/c2ccc3cccc([N+](=O)[O-])c3n2)cc1,.,.,.,.,.
NC(=O)c1sc2nc(-c3ccco3)ccc2c1N,.,.,80,92,.
COCCN(C(=O)/C=C/c1cccc([N+](=O)[O-])c1)c1c(N)n(Cc2ccccc2)c(=O)[nH]c1=O,.,.,.,.,.
O=C(CN1C(=O)NC2(CCCCC2)C1=O)N1CCN(c2ncccn2)CC1,.,.,/,/,.
Nc1nc(N)c(N=Nc2ccc(C(=O)O)cc2)c(N)n1,.,.,.,.,.
N#Cc1ccc(Cl)cc1NC(=O)CNCc1cccs1,.,.,?,.,.
CC(C)OCCCNC(=O)c1sc(=S)n(C)c1N,.,41,.,.,.
O=c1c2c([N+](=O)[O-])cc([N+](=O)[O-])cc2nc2ccccn12,.,.,57,82,.
Cc1nc([N+](=O)[O-])c(C(=O)OCc2ccccc2C#N)n1C,.,.,100.1,+,.
O=C(Nc1nc(-c2ccncc2)cs1)c1ccco1,.,.,.,84,.
SMILES,SKN-1 block,PABP1 MLLE inh,PABP FP inh,eIF4H FP inh,MT1-MMP act inh
Cc1cc(C)c(NC(=O)C2CCCN2CCOC(=O)c2cccc([N+](=O)[O-])c2)c(C)c1 (stereo not given),.,.,67,+,.
CCNC(=S)N=Nc1c(O)[nH]c2ccc([N+](=O)[O-])cc12,.,45,.,.,.
O=C(OCc1cn([C@H]2CN(CC3CCCCC3)[C@@H](c3ccc(Cl)cc3)C[C@@H]2O)nn1)c1ccccc1,.,.,/,/,.
COCCNC(=O)C(C)Oc1ccccc1 (stereo not given),.,.,.,.,.
COc1ccccc1NC(=O)c1ccc2c(O)c(S(=O)(=O)c3ccccc3)c(=O)[nH]c2c1,.,.,.,.,.
Fc1ccc(C2=NN(c3ccccc3)C(c3ccco3)C2)cc1 (stereo not given),.,.,.,.,.
C=CCn1c(-c2cc3cccc(OC)c3o2)n[nH]c1=S,.,.,+,?,.
Clc1ccsc1-c1ccc2ccccc2n1,89.7,.,.,.,.
CCN(CCO)C(=O)c1ccc2nc(Cc3cccc(Cl)c3)oc2c1,.,.,.,.,.
COc1cc(SC)ccc1C(=O)Nc1ccc(Cl)cn1,35,.,.,.,.

# Compound activity (PubChem)
